Screening data as filed in PubChem.
Compounds with a hit are over-represented: about 5.7% of the library has one in this group of screens.
CSC inhib – cancer stem cell viability inhibitors, primary screen, luminescence; cancer stem cell-like cells viability; inhibition, % at 7.5 µM; actives 1.1% (n = 300,000); AID 2717, 2010; in the data active means inhibition above about 75%; inconclusive means no clear call, values can overlap the other calls; tested in HMLE shEcad cells
SKKanGAS inh – S. pyogenes SKKanGAS growth inhibitors in kanamycin, primary screen, streptokinase expression inhibitor project, SKKanGAS strain, BacTiter-Glo luminescence; 6 h; inhibition, % at 7.5 µM; actives 1.3% (n = 300,000);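 active means mean replicate score, as percent of positive control median, at least 50; inconclusive means mean below 50 but one replicate at or above 50; inactive means mean and every replicate below 50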;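 further: strain carries kanamycin resistance gene driven by streptokinase promoter and grows in 40 µg/ml kanamycin; loss of luminescence reflects streptokinase promoter inhibition or plain growth inhibition; 0% = median of DMSO wells and 100% = positive control at its reference dose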
Beta apoptosis – inhibitors of cytokine-induced beta cell apoptosis, primary screen, luminescence. protection from apoptosis, % (no concentration beside the values). INS-1E cytokine-induced death, ATP luminescence, 48 h; percent of positive-control rescue, neutral wells zero. actives 0.8% (n = 300,000);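 active means Every replicate reaches about 75%, or at least half do and their mean reaches it too, limit read from the data; inconclusive means At least half of replicates reach the limit but their mean does not; inactive means Under half of replicates reach the limit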;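 further: 0% = cytokine-treated negative control wells and 100% = positive control rescue; higher means more ATP so stronger rescue from cytokine killing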
Mdm2 MdmX PPI – inhibitors of human Mdm2-MdmX association, primary screen, cell-based, luminescence, split luciferase, SaOS-2, uHTS; Protein Mdm4 (Homo sapiens) + E3 ubiquitin-protein ligase Mdm2 (Homo sapiens), …; SaOS-2 split-luciferase Mdm2/MdmX complementation; inhibition, % at 8 µM; actives 3% (n = 330,000);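 active means inhibition of at least 50% at 8 µM in the primary screen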
Target sequence (O15151 whole entry, looked up): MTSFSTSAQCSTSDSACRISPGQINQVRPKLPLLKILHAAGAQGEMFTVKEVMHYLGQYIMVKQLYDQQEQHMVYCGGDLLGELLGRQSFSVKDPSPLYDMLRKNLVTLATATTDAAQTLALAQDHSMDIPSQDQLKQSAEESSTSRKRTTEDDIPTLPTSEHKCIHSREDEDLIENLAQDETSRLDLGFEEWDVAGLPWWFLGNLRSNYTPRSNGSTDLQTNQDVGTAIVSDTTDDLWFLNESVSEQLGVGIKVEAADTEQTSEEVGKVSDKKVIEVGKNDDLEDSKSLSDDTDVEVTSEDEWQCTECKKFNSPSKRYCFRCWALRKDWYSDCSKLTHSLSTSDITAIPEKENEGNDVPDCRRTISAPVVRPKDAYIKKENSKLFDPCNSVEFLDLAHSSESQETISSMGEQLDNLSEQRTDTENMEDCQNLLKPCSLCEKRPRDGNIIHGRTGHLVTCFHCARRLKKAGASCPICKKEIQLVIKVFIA
Target sequence (Q00987 whole entry, looked up): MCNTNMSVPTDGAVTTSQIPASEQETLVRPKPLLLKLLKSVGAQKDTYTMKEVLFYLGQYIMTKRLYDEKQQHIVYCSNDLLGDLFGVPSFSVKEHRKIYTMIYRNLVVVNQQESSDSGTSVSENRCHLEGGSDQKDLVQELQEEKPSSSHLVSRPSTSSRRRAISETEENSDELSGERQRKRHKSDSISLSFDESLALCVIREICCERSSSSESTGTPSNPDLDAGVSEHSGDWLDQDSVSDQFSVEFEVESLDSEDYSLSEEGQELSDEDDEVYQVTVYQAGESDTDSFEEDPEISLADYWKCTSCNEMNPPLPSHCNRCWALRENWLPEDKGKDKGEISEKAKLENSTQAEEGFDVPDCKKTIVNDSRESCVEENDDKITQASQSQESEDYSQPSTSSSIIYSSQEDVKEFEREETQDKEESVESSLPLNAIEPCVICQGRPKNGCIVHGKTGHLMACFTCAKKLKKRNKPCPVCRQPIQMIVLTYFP
T cruzi inh – inhibitors of intracellular T. cruzi growth, primary screen, luminescence, NIH3T3 host cells; T. cruzi beta-gal in NIH3T3, 90 h; inhibition, % (no concentration beside the values); actives 1.4% (n = 300,000); AID 1885, 2009;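 active means mean inhibition across valid replicates above about 55%, limit read from the data; inconclusive means mean below that limit but half or more replicates reach it; inactive means mean below it, under half of replicates reach it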;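 further: signal also drops with host cell toxicity which is not excluded here; 0% = plate median of DMSO wells and 100% = zero luminescence signal; higher percent means less beta-gal luminescence so fewer parasites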
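System – NIH/3T3 host cells with β-galactosidase reporter T. cruzi · Doses – single 50 nL compound addition per well in DMSO · Reagent – 5000 T. cruzi trypomastigotes/well · Medium – Low-serum DMEM with 2% FBS · Timing – ≥90 h infection period, 3 h prior cell attachment · Evaluation – parasite load inhibition, % · Technique – GalScreen luminescence, 60 min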
Calb FLC – C. albicans growth inhibition with fluconazole, primary screen, CaCi-2 strain, Alamar Blue fluorescence. C. albicans CaCi-2 (fluconazole-resistant clinical isolate) + fluconazole, 48 h. growth inhibition, % (test concentration not listed). actives 0.57% (n = 300,000). AID 1979, 2009;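 active means growth inhibition above about 58% in most replicates, limit read from the data, passing the limit was not always enough; inconclusive means exactly half the replicates above a set limit; inactive means most replicates below a set limit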;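 further: all wells also contain fluconazole at 8 µg/ml as a sub-toxic cotreatment; 0% = median of DMSO wells and 100% = median of geldanamycin control wells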
Mdm2 MdmX conf – Mdm2-MdmX complex disruptors, retested hits, confirmation, luminescence, single concentration; shares compounds with Mdm2 MdmX PPI; AID 489028, 2010; actives 55% (n = 10,000); Mdm2-MdmX binding, luminescent assay; inhibition, % at 8 µM; in the data active means inhibition above about 40%
Full FLuc ctr – full-length luciferase signal inhibition, confirmation, counter-screen for Mdm2/MdmX interaction inhibitor project, cell-based, single concentration, SaOS-2. AID 504607, 2011. SaOS-2 full-length luciferase counterscreen, luminescence. shares compounds with Mdm2 MdmX PPI. actives 77% (n = 6,200). inhibition, % at 8 µM;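 active means mean inhibition at 8 µM reaching about 37%, which flags the compound as non-specific, limit read from the data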;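 further: p53-null SaOS-2 cells with luciferase driven by a doxycycline-inducible promoter; compound on cells about two nights before reading with doxycycline added after day one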
The depositor's hits bear a star; ? = inconclusive; . = no result given.

SMILES	CSC inhib	SKKanGAS inh	Beta apoptosis	Mdm2 MdmX PPI	T cruzi inh	Calb FLC	Mdm2 MdmX conf	Full FLuc ctr
O=C(O)c1cc(S(=O)(=O)NCCCN2CCCC2=O)ccc1Cl	-5	.	-16	-8	.	.	.	.
Cc1ccc(NC(=O)CN2C(=O)S/C(=C\c3ccccn3)C2=O)cc1C	-14	.	0	68*	.	-1	29	.
CSc1nnc(NC(=O)c2nc(S(=O)(=O)Cc3ccccc3)ncc2Cl)s1	.	2	.	99*	-13	-9	94*	2
CCOc1ccc(OCCNC(=O)c2ccc3c(c2)nnn3CC)cc1	-1	.	10	15	.	.	.	.
CCOC(=O)C1=C(c2ccccc2)NC(N)=NC1c1ccc(OCc2ccc(Cl)cc2)c(OC)c1 (stereo not drawn)	76*	31	-11	100*	21	-6	60*	94*
CCCC[C@@H]1C=C(C(=O)O)[C@H](c2ccc(C#N)cc2)N1S(=O)(=O)c1ccc(C)cc1	.	.	.	21	.	.	.	.
CCOc1cccc(/C=C(\C#N)C(=O)NC2CC2)c1	0	-3	-4	-9	-5	-6	.	.
CNC(=O)CN(c1cc(OCCOC)c(Cl)cc1Cl)S(=O)(=O)c1ccc(OC)cc1	6	1	-1	57*	5	24	48*	79*
CCN(CC)S(=O)(=O)c1ccc(OCC2CCCCO2)c([N+](=O)[O-])c1 (stereo not drawn)	-12	0	-6	8	7	-1	.	.
S=C(c1cn(CCOc2ccccc2)c2ccccc12)N1CCCC1	-2	11	37	16	16	-1	.	.
COc1ccc(C(NC(C)=O)c2cc(Cl)c3cccnc3c2O)cc1 (stereo not drawn)	107*	53*	95*	76*	63*	3	71*	29
C=CCn1c(=O)c(C(=O)Nc2cccnc2)c(O)c2ccccc21	30	6	-2	68*	-8	?	3	.
COc1ccc(C(=O)/C(C#N)=N/Nc2ccc([N+](=O)[O-])cc2)cc1	18	11	107*	90*	-11	-8	92*	51*
Cc1sc2nc(C3CCCCC3)nc(SCC(=O)N3CC(=O)Nc4ccccc43)c2c1C	-2	20	-7	56*	-14	6	18	.
Cc1ccc(-n2cc(-c3ccccc3)c3c(N4CCOCC4)ncnc32)cc1	.	2	.	.	2	-25	.	.
CC1=[N+](C)c2ccc3ccccc3c2C1(C)C	103*	3	99*	86*	69*	23	69*	28
CC(=O)c1c(C)[nH]c(C(=O)CSc2nnc(-c3ccccc3)n2Cc2ccc3c(c2)OCO3)c1C	2	10	-3	77*	-21	9	30	.
Cc1ccc(C(C)NC(=O)c2cc3cc(Br)ccc3oc2=N)cc1 (stereo not drawn)	21	18	-6	51*	-4	8	35	.
O=C(N/N=C/c1cnc(N2CCCCC2)s1)c1ccc(C(F)(F)F)cc1	20	39	104*	69*	41	-2	58*	37*
CS(=O)(=O)c1nc(S(=O)(=O)c2ccc(Cl)cc2)c(NCCCn2ccnc2)s1	16	4	-3	4	46	1	.	.
Cc1ccc(-c2cc(C(F)F)n3ncc(C(=O)N4CCc5ccccc54)c3n2)cc1	67	17	14	61*	1	-10	64*	57*
O=C(CS(=O)(=O)Cc1ccccc1)N1CCN(c2ccccc2F)CC1	-4	1	-2	20	11	0	.	.
Cc1ccccc1OCC(=O)NNC(=S)NC(=O)c1ccccc1[N+](=O)[O-]	-19	7	-3	37	-11	47	.	.
CNC(=O)CC(CC(=O)c1ccccc1)c1ccccc1 (stereo not drawn)	2	.	0	17	.	.	.	.
Cc1ccc(-c2nnc(NC(=O)CCS(=O)(=O)c3ccccc3)o2)c(C)c1	.	2	.	13	1	0	.	.
SMILES	CSC inhib	SKKanGAS inh	Beta apoptosis	Mdm2 MdmX PPI	T cruzi inh	Calb FLC	Mdm2 MdmX conf	Full FLuc ctr
COC(=O)CN1C(=O)[C@H]2[C@@H](/C=C/c3ccccc3)N3C(=O)CN(Cc4ccccc4)C(=O)[C@@]3(C)[C@H]2C1=O	-25	1	-1	27	-12	-20	.	.
COc1ccc(NS(=O)(=O)c2cc(NC(=O)c3ccncc3)ccc2N2CCOCC2)cc1	-24	-15	-3	6	8	-10	.	.
O=C(COC(=O)CCC(=O)c1ccc(F)cc1)NCc1ccccc1Cl	-3	.	-1	8	.	.	.	.
COc1cc(CC(=O)OCC(=O)c2ccc3c(c2)OCCO3)cc(OC)c1OC	-4	-7	39	66*	17	4	54*	101*
COc1ccc(NC(=O)c2c(Nc3ccccc3)sc(C(=O)c3ccc(F)cc3)c2N)cc1	38	-2	104*	62*	7	-8	19	.
CCCCCOc1ccc(Br)cc1/C(C)=N/NC1=NCCN1	-3	3	45	86*	55*	15	67*	63*
CS(=O)(=O)c1ccc(C(=O)Nc2nc(-c3ccco3)c(-c3ccco3)s2)cc1	.	.	.	14	.	.	.	.
ClCc1nc2ccccc2n1Cc1ccccc1	53	22	-11	-5	45	35	.	.
Cc1cc(C)n2nc(SC(C)C(=O)N(C)C3CCCCC3)nc2n1 (stereo not drawn)	-4	.	-9	-4	.	.	.	.
CCOc1ccc(OCC)c(NC(=O)CN2CCN(c3cccc(C)c3)C(C)C2)c1 (stereo not drawn)	-16	22	18	53*	44	-3	64*	46*
CN1CCC(N(C)S(=O)(=O)c2ccc(NC(=O)COc3ccc(Br)cc3Cl)cc2)CC1	.	14	3	63*	?	8	56*	72*
N/C(=N\OC(=O)c1ccccc1Br)c1ccc([N+](=O)[O-])cc1	-2	13	4	34	-5	-1	.	.
CCc1nc(Sc2nnnn2-c2ccccc2)c2c3c(sc2n1)CCCC3	16	1	-8	93*	15	-3	84*	52*
CC(=O)Oc1c(S(=O)(=O)c2ccc(C)cc2)c(C)nn1C(C)(C)C	14	-8	-7	43	7	36	.	.
CCN(Cc1cc2ccccc2[nH]c1=O)C(=O)C1CCCCC1	2	1	1	11	3	-4	.	.
